Measurements as given in PubChem BioAssay AID2445 (The Scripps Research Institute Molecular Screening Center, 2010).
About 200 (0.062%) of roughly 320,000 compounds were called active. For the sample, actives were picked, then their nearest neighbours and some compounds at random. A number with no mark means an inactive call.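 How the source made its calls: active means activation above that plate's cutoff, the mean activation of tested compounds plus 3 SD (cut at about 6.6% in these data, passing the limit was not always enough); inactive means the rest.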

These compounds were tested against Oxytocin receptor (Homo sapiens) (UniProt P30559) (assay: human OXTR potentiators, primary screen, fluorescence, CHO-OTR cells, Fluo-8 calcium (AID 2445;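 further: 100% uses oxytocin at 75 nM as the full agonist control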)). Conditions: Fluo-8 calcium fluorescence, potentiator mode, at 3 µM, stronger effect = higher value, 0% = oxytocin EC15, 100% = EC100.
Oxytocin receptor (Homo sapiens), sequence (P30559 whole entry, looked up): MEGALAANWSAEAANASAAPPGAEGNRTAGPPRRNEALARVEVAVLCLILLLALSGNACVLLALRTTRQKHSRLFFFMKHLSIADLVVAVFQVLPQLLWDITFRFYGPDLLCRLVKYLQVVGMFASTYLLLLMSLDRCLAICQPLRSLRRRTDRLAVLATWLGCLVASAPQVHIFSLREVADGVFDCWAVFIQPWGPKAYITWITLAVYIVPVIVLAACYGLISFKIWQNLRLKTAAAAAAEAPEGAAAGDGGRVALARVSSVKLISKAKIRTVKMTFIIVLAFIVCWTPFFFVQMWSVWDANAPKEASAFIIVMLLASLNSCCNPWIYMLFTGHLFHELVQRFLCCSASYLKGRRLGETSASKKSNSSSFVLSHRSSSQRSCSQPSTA
In short: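 System: human OTR in CHO cells; Also added: sub-maximal oxytocin, roughly EC15; Timing: compound 6 min at room temperature before oxytocin, 100 s read; Technique: Fluo-8 intracellular calcium fluorescence, ex 470-495, em 515-575 nm; Controls: oxytocin EC15 low and EC100 high; Replication: singlicate.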
`O=S(=O)(NCCOc1cccc2cccnc12)c1ccc(F)cc1` was tested, and the activation was -8.04%. In the case of `Cc1cc(C)cc(N(CC(=O)NC2CCCC2)C(=O)CCC(=O)Nc2cc(C)on2)c1`, the activation is reported as -12.7%. `OC(c1ccc(Cl)cc1)C(CN1CCOCC1)c1ccccc1` (centres undefined) gave an activation of -9.47%. Work on `O=C(CNC(=O)c1ccc2ccccc2c1)Nc1ncccc1O` yielded an activation of 1.14%. In the case of `CCc1cc2c(SCC(=O)Nc3ncc(Cl)c(C)c3Cl)ncnc2s1`, the activation is reported as -3.54%. `O=C(Nc1ccccc1C(=O)N1CCOCC1)c1ccc(Cl)cc1` showed an activation of -4.35%. `CC(Oc1ccc(F)cc1)C(=O)Nc1ccccc1C(=O)NC1CC1` (centres undefined) showed an activation of 2.5%. `C=CCNC(=O)c1ccc2c3n(nc2c1)-c1ccc(C)cc1CO3` was tested, and the activation was -15.6%. Compound `COc1cc(/C=C2\SC(=O)NC2=O)ccc1OCc1ccc(Cl)nc1` has an activation of -15.2%. Compound `COc1ccc(CNc2cc(C)cc(C)c2)cc1OC` has an activation of -5.89%. With `Cc1cccc(N=C2SC(C)CN2C(=O)CN2C(=O)NC3(CCCC3)C2=O)c1` (centres undefined) the activation was -10%. `Cc1ccc(N2C(=O)SC(N(CC(=O)O)c3ccc(C)cc3)C2=O)cc1` (centres undefined) gave an activation of -15.1%. Compound `N#Cc1c(NC(=O)C2CCCO2)sc2c1CCCCC2` (centres undefined) has an activation of -9.34%. `OC(COc1ccc(F)cc1Cl)CN1CCc2ccccc2C1` (centres undefined) showed an activation of -6.27%. For `CCS(=O)(=O)c1ccc2c(c1)N(S(=O)(=O)c1ccccc1)CC(C(=O)O)O2` (centres undefined), the activation was -11.9%. `O=C1/C(=C/c2ccc3c(c2)OCO3)Oc2cc(OCC(=O)N3CC(O)C[C@H]3C(=O)O)ccc21` (some centres undefined) showed an activation of -2.05%. Compound `NC(=O)C1CC(=O)N(c2ccc(OCC(=O)NCc3ccccc3)cc2)C1` (centres undefined) has an activation of 2.9%. `O=C(O)c1ccc2c(=O)n3c(nc2c1)/C(=C/c1ccc(OC(F)F)cc1OC(F)F)CC3` was tested, and the activation was 1.58%. With `Cc1ccc(S(=O)(=O)NC2(C(F)(F)F)NC(=O)N(CCc3ccccc3)C2=O)cc1` (centres undefined) the activation was -18.6%. With `Cc1cc(C)cc(NC(=O)CSc2ccccc2)c1` the activation was 12.9% (active). `COc1cc(OC)c(C(=O)OC(C)C(=O)Nc2cc(C(F)(F)F)ccc2Cl)cc1OC` (centres undefined) was tested, and the activation was -8.37%. In the case of `CC(C)Oc1ccccc1C(=O)NC(CO)C(=O)O` (centres undefined), the activation is reported as 7%. In the case of `CCc1nn(CCCC(=O)NCc2ccc(C)cc2)c(=O)c2cc3occc3n12`, the activation is reported as -17.3%. `Cc1ccc(N2C(=O)CN=C2Nc2nc(C)cc(C)n2)cc1` gave an activation of -1.27%. In the case of `CCOC(=O)[C@H]1[C@H]2COc3cc(OC)ccc3[C@@H]2N2C(=O)N(c3ccc(Br)cc3)C(=O)[C@@]12C`, the activation is reported as -10.7%. `COc1cccc(N2CCN(c3ccc4nnc(CCC(=O)N5CCN(C)CC5)n4n3)CC2)c1` gave an activation of -0.01%. For `Cn1c(N)c(C(=O)COC(=O)c2ccccc2NCc2ccco2)c(=O)n(C)c1=O`, the activation was -14.4%. With `O=C(O)CCCCOn1ccnc1` the activation was 3.24%. `COc1ccc(OCC(=O)Nc2nnc(-c3ccco3)s2)cc1` was tested, and the activation was -4.78%.
